Laboratory results taken from ChEMBL document CHEMBL3091291, “Synthesis and pharmacological characterization of benzenesulfonamides as dual species inhibitors of human and murine mPGES-1” (Bioorg Med Chem, 2013).
Active and inactive are the calls of the source. The rule behind the calls is not given here.

Tests used:
[1] = target: T1, Polyunsaturated fatty acid 5-lipoxygenase (Homo sapiens) (UniProt P09917); assay: Inhibition of calcium ionophore (A23187)-stimulated human 5-LO assessed as reduction of 5(S)-HETE production by measuring remaining activity at 100 uM preincubated for 15 mins followed by calcium ionophore (A23187) addition measured after 15 mins by LC-MS/MS analysis
T1 sequence (whole entry): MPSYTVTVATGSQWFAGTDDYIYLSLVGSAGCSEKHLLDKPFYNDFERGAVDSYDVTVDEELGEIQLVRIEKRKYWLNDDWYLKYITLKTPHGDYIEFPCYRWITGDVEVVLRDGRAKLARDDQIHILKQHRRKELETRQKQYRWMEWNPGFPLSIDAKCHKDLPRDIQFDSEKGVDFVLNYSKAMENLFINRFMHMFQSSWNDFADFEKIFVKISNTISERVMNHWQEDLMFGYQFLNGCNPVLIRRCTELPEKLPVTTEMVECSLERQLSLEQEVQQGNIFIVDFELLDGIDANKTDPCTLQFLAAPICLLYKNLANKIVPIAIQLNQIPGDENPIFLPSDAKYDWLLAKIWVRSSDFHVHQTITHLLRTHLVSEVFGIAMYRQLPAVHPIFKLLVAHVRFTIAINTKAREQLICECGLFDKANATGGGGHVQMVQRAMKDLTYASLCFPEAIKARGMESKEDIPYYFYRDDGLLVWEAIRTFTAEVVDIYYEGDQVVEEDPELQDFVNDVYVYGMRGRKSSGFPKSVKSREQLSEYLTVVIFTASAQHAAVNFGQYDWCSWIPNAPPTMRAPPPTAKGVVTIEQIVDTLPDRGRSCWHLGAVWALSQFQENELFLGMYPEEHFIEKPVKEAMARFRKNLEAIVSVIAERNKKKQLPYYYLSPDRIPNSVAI
Summary of the method: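 Heparinized human whole blood (500 µL) preincubated with compound 15 min at 37 °C, then stimulated with 20 µM calcium ionophore A23187 in autologous plasma for 15 min at 37 °C. Plasma spiked with deuterated LTB₄ and HETE internal standards, extracted into ethyl acetate, analysed by LC–MS/MS. Inhibition scored when a level fell by 33% or more versus control.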

[2] = target: Prostaglandin G/H synthase 1 (Homo sapiens) (UniProt P23219); assay: Inhibition of COX1 in human whole blood assessed as reduction in PGD2 production by measuring remaining activity at 100 uM after 1 hr by LC-MS/MS analysis
Prostaglandin G/H synthase 1 (Homo sapiens), sequence (P23219 whole entry): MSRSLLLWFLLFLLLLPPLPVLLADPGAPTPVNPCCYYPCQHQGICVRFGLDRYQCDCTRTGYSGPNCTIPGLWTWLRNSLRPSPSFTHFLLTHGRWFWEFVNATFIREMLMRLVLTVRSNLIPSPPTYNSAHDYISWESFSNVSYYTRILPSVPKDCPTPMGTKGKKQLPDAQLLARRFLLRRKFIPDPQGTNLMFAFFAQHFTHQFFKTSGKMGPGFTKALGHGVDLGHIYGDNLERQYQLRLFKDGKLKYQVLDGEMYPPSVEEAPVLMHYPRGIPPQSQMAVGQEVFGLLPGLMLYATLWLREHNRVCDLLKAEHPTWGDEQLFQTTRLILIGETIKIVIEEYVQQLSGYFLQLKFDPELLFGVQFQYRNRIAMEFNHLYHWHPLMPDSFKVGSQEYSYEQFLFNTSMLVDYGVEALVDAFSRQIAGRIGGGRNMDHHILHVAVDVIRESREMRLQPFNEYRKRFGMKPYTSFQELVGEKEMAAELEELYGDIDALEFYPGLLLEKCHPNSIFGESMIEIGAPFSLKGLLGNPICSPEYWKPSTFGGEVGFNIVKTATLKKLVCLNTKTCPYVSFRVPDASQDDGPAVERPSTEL

[3] = Cytotoxicity against IL-1beta/TNFalpha-stimulated human HeLa cells assessed as cell viability at 100 uM after 24 hrs by WST-1 assay; type: cell-based; conditions: IL-1beta/TNFalpha-stimulated HeLa cells, read-out: Activity
Summary of the method: (§1)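 HeLa cells seeded at 3 × 10³ per well in medium with 10% FCS, grown 24 h at 37 °C, then stimulated with IL-1b (1 ng/mL) + TNFa (5 ng/mL) and treated at the same time with compound (1, 10, 100 µM) or DMSO for 24 h. WST-1 reagent then added for 90–150 min; absorbance read at 450 nm against 620 nm reference.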

[4] = tested on: HeLa; assay: Cytotoxicity against IL-1beta/TNFalpha-stimulated human HeLa cells assessed as cell viability up to 10 uM after 24 hrs by WST-1 assay; type: cell-based; summary of the method: as §1
[5] = target: T2, Prostaglandin E synthase (Homo sapiens) (UniProt O14684); assay: Inhibition of mPGES-1 in human HeLa cells using PGH2 as substrate assessed as inhibition of IL-1beta/TNFalpha-stimulated PGE2 production at 100 uM after 24 hrs by LC-MS/MS analysis; type: cell-based
T2 sequence (whole entry): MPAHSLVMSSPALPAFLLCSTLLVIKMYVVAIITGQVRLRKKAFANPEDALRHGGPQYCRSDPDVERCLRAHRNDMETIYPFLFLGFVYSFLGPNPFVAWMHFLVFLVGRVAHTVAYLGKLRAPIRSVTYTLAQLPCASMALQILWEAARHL
Summary of the method: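 HeLa cells (2 × 10⁴ per well) grown 24 h at 37 °C, then given fresh medium with 1 ng/mL IL-1b + 5 ng/mL TNFa (or PBS for unstimulated control) plus compound (1, 10 or 100 µM) or DMSO for 24 h at 37 °C. Supernatant mixed with H₃PO₄, EDTA and deuterated internal standards; PGE₂ measured by SPE and LC–MS/MS.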

[6] = target: T3, Prostaglandin G/H synthase 2 (Homo sapiens) (UniProt P35354); assay: Inhibition of recombinant human COX2 using […] at 10 uM by LC-MS/MS analysis
T3 sequence (whole entry): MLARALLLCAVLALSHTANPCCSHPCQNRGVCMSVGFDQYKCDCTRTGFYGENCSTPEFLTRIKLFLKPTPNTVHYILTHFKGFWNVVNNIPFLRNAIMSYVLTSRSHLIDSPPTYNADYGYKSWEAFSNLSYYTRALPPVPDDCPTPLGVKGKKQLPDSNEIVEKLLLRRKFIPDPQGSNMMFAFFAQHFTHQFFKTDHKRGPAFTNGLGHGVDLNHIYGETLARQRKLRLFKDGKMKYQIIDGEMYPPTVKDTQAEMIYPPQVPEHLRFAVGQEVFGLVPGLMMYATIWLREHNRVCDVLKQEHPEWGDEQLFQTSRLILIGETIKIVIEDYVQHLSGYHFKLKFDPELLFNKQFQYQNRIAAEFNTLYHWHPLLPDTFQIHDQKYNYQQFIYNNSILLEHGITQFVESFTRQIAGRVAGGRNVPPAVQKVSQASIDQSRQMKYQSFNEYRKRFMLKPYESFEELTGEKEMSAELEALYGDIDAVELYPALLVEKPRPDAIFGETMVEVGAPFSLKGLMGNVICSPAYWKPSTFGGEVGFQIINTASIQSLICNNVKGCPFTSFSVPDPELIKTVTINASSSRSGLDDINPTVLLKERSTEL
Summary of the method: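 Ovine COX-1 and recombinant human COX-2 tested directly with a commercial COX inhibitor screening kit, following the manufacturer's protocol. COX-derived PGH₂ reduced with SnCl₂; the resulting PGE₂, PGD₂ and PGF₂a diluted in MeOH, spiked with deuterated internal standards and quantified by SPE and LC–MS/MS.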

[7] = target: T4, Prostaglandin E synthase (Mus musculus) (UniProt Q9JM51); assay: Inhibition of mPGES-1 in mouse RAW264.7 cells using PGH2 as substrate assessed as inhibition of LPS-stimulated PGE2 production at 5 uM preincubated for 30 mins followed by substrate addition measured after 1 min by LC-MS/MS analysis; type: cell-based
T4 sequence (whole entry): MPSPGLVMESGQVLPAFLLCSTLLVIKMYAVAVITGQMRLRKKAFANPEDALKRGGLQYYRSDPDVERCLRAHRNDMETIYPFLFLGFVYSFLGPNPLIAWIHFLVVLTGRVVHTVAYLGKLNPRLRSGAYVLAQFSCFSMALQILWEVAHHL
Summary of the method: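 Microsomal fraction from HeLa, NIH-3T3 or RAW 264.7 cells, obtained by sonication and ultracentrifugation, resuspended in 0.1 M KPi pH 7.4 with 2.5 mM reduced GSH. Protein at 0.15 mg/mL (HeLa, NIH) or 0.3 mg/mL (RAW) incubated with compound 30 min on ice. Reaction started with 20 µM PGH₂, stopped after 1 min with FeCl₂/citric acid. PGE₂ quantified by SPE and LC–MS/MS. IC50 from four-parameter logistic fit of increasing concentrations.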

Row | SMILES | Activity [1] [%] | Activity [2] [%] | inhibition [5] | inhibition [6] [%] | inhibition [7] [%] | viability at 24 h, 100 µM [3] [%] | Activity [4]
1 | COc1ccc(CN(Cc2ccccc2)S(=O)(=O)c2ccc(C(=O)O)cc2)cc1 | 120 | 89.2 | Active | < 0 | 29.8 | 50 | Non-toxic
2 | COc1ccc(CN(CC2CCCCC2)S(=O)(=O)c2ccc(C(=O)O)cc2)cc1 | 65.6 | 110 | Active | 18.5 | – | 50 | Non-toxic

Further lines, with some results ahead:

Row | Activity [1] [%] | Activity [2] [%] | inhibition [5] | inhibition [6] [%] | inhibition [7] [%] | SMILES | viability at 24 h, 100 µM [3] [%] | Activity [4]
3 | 98.7 | 61.5 | Active | 3.1 | 71.4 | O=C(O)c1ccc(S(=O)(=O)N(Cc2ccccc2)Cc2ccc(Oc3ccccc3)cc2)cc1 | 50 | Non-toxic
4 | 56.2 | 109 | Active | 12.9 | – | O=C(O)c1ccc(S(=O)(=O)N(Cc2ccccc2)Cc2ccc(Nc3ccccc3)cc2)cc1 | 50 | Non-toxic
5 | 125 | 48.5 | Active | < 0 | 74.7 | O=C(O)c1ccc(S(=O)(=O)N(Cc2ccccc2)c2ccc(Oc3ccccc3)cc2)cc1 | 50 | Non-toxic
